Here are results for 31 molecules from BindingDB's records for doi:10.1021/jm970020k (Eli Lilly, 1997).

By IC50 is commonly meant the concentration needed to halve the response being measured.

Molecular target in one experiment: not listed separately
The experiment in a line: Inhibition ADP-induced (fibrinogen-mediated) platelet aggregation in human platelet-rich plasma (PRP).
Molecule `N=C(N)c1ccc2c(c1)cc(C(=O)NCCCCCCC(=O)O)n2Cc1ccccc1` [7-[(1-Benzyl-5-carbamimidoyl-1H-indole-2-carbonyl)-amino]-heptanoic acid] gave an IC50 of 21 µM.

`N=C(N)c1ccc2oc(C(=O)NCCCCCCCC(=O)O)cc2c1` [8-[(5-Carbamimidoyl-benzofuran-2-carbonyl)-amino]-octanoic acid] returned an IC50 of 26.7 µM.

The molecule `C#C[C@H](CC(=O)O)NC(=O)CCC(=O)Nc1ccc(C(=N)N)cc1` [(S)-3-[3-(4-Carbamimidoyl-phenylcarbamoyl)-propionylamino]-pent-4-ynoic acid] returned an IC50 of 0.035 µM.

A further experiment deals with Integrin alpha-IIb/beta-3 (Homo sapiens, UniProt P08514+P05106). The experiment in a line: Inhibition of the platelet GPIIb-IIIa receptor measured as ability to attenuate ADP-induced (fibrinogen-mediated) platelet aggregation in human platelet-rich plasma (PRP). In a few lines: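 Functional GPIIb-IIIa assay in human platelet-rich plasma. Aggregation was induced with ADP and depends on fibrinogen.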
Integrin alpha-IIb/beta-3, sequence (P05106 27-788 limits assumed): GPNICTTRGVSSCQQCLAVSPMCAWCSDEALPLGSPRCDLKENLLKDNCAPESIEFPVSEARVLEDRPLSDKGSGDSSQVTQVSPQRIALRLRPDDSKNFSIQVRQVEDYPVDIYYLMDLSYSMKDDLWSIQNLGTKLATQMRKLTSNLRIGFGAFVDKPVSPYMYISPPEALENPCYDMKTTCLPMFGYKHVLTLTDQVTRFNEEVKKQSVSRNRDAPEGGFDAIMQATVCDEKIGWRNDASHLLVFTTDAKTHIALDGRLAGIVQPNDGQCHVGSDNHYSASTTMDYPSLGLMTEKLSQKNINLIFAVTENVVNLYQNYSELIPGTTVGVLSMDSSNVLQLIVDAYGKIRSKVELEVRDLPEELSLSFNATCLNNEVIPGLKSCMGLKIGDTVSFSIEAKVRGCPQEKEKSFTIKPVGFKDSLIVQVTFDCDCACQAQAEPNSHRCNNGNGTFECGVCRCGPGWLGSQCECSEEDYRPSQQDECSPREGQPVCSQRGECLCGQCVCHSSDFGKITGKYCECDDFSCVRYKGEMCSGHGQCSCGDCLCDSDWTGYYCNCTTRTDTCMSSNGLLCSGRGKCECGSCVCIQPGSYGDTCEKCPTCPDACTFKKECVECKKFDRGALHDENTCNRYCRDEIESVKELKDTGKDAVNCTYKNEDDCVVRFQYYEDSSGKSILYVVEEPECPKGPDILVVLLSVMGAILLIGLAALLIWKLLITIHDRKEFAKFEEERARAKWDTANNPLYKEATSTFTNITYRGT
Integrin alpha-IIb/beta-3, sequence (P08514 32-887 limits assumed): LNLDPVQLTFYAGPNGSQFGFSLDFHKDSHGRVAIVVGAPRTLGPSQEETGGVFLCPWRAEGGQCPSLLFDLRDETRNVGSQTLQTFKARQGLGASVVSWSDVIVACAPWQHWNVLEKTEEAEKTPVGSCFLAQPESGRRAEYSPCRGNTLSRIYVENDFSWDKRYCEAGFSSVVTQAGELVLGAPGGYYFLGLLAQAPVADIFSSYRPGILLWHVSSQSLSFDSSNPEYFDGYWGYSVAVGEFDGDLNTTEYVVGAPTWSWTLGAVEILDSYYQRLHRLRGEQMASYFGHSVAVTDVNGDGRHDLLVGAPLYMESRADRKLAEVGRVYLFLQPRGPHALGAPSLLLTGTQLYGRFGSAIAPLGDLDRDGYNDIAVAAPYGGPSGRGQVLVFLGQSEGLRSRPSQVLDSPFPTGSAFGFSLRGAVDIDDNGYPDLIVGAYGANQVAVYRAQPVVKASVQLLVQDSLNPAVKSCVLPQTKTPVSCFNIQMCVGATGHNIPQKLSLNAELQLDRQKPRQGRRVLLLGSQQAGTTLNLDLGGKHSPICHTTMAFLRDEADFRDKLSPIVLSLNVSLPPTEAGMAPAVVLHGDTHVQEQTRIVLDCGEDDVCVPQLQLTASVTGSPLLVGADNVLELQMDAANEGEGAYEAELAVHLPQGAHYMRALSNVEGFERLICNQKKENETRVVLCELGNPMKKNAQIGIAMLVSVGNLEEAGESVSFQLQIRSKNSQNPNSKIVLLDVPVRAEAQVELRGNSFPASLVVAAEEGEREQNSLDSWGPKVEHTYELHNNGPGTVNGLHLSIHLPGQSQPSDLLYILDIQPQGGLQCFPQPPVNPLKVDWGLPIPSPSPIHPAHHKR
Integrin alpha-IIb/beta-3, sequence (P08514 891-1039 limits assumed): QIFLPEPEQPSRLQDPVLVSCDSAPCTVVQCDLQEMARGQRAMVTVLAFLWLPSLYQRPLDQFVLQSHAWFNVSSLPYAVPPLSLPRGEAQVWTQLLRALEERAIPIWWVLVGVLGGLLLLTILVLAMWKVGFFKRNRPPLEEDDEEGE
As for `N=C(N)c1ccc2[nH]c(C(=O)NCCCCC(CC(=O)O)c3ccccc3)cc2c1` (stereo unspecified) [7-[(5-Carbamimidoyl-1H-indole-2-carbonyl)-amino]-3-phenyl-heptanoic acid], the IC50 is 4.9 µM.

In the case of `N=C(N)c1ccc2[nH]c(C(=O)NCCCCCCC(=O)O)cc2c1` [7-[(5-Carbamimidoyl-1H-indole-2-carbonyl)-amino]-heptanoic acid], the IC50 was determined as 2.8 µM.

In turn, `CCC(CCCCNC(=O)c1cc2cc(C(=N)N)ccc2[nH]1)CC(=O)O` (stereo unspecified) [7-[(5-Carbamimidoyl-1H-indole-2-carbonyl)-amino]-3-ethyl-heptanoic acid] displayed an IC50 of 5.2 µM.

Consider `N=C(N)c1ccc(NCC(=O)NCCCCCCC(=O)O)cc1` [7-[2-(4-Carbamimidoyl-phenylamino)-acetylamino]-heptanoic acid], for which the IC50 was 67 µM.

Molecule `CC(CCCCCNC(=O)c1cc2cc(C(=N)N)ccc2[nH]1)C(=O)O` (stereo unspecified) [7-[(5-Carbamimidoyl-1H-indole-2-carbonyl)-amino]-2-methyl-heptanoic acid] yielded an IC50 of 43.7 µM.

`N=C(N)c1ccc2oc(C(=O)NCCCCCC(=O)O)cc2c1` [6-[(5-Carbamimidoyl-benzofuran-2-carbonyl)-amino]-hexanoic acid] had an IC50 of 16 µM.

For the molecule `Cc1c(C(=O)NCCCCCCC(=O)O)[nH]c2ccc(C(=N)N)cc12` [7-[(5-Carbamimidoyl-3-methyl-1H-indole-2-carbonyl)-amino]-heptanoic acid], the IC50 came out at 4.1 µM.

Turning to `N=C(N)c1ccc(OCC(=O)NCCCCCCC(=O)O)cc1` [7-[2-(4-Carbamimidoyl-phenoxy)-acetylamino]-heptanoic acid], the midpoint of inhibition, the IC50, lay at 2.6 µM.

In the case of `N=C(N)c1cccc(NCC(=O)NCCCCCCC(=O)O)c1` [7-[2-(3-Carbamimidoyl-phenylamino)-acetylamino]-heptanoic acid], the IC50 was over 100 µM.

For the molecule `N=C(N)c1ccc2[nH]c(C(=O)NCCC(=O)NCCC(=O)O)cc2c1` [3-{3-[(5-Carbamimidoyl-1H-indole-2-carbonyl)-amino]-propionylamino}-propionic acid], the IC50 is 3.6 µM.

In turn, `N=C(N)c1ccc2cc(C(=O)NCCCCCCC(=O)O)oc2c1` [7-[(6-Carbamimidoyl-benzofuran-2-carbonyl)-amino]-heptanoic acid] returned an IC50 of 7.2 µM.

In turn, `N=C(N)c1ccc2c(c1)CC(C(=O)NCCCCCCC(=O)O)O2` (stereo unspecified) [7-[(5-Carbamimidoyl-2,3-dihydro-benzofuran-2-carbonyl)-amino]-heptanoic acid] yielded an IC50 of 3.4 µM.

Regarding `N=C(N)c1ccc2[nH]c(C(=O)NCCCC(=O)NCC(=O)O)cc2c1` [{4-[(5-Carbamimidoyl-1H-indole-2-carbonyl)-amino]-butyrylamino}-acetic acid], 32 µM corresponded to half-maximal inhibition (IC50). Against the preceding molecule, the IC50 is about 9.4-fold higher.

`N=C(N)c1ccc2cc(C(=O)NCCCCCCC(=O)O)[nH]c2c1` [7-[(6-Carbamimidoyl-1H-indole-2-carbonyl)-amino]-heptanoic acid] came in with an IC50 of 1.3 µM.

In turn, `N=C(N)c1ccc2oc(C(=O)NCCCCCCC(=O)O)cc2c1` [7-[(5-Carbamimidoyl-benzofuran-2-carbonyl)-amino]-heptanoic acid] displayed an IC50 of 0.27 µM.

Take `N=C(N)c1ccc2[nH]c(C(=O)NCC(=O)NCCCC(=O)O)cc2c1` [4-{2-[(5-Carbamimidoyl-1H-indole-2-carbonyl)-amino]-acetylamino}-butyric acid]: the IC50 was found to be 50 µM. Compared with the last molecule, the IC50 is about 190-fold higher.

As for `CCCCCCC(CCCCNC(=O)c1cc2cc(C(=N)N)ccc2[nH]1)CC(=O)O` (stereo unspecified) [3-{4-[(5-Carbamimidoyl-1H-indole-2-carbonyl)-amino]-butyl}-nonanoic acid], the midpoint of inhibition, the IC50, lay at 59 µM.

As for `Cn1c(C(=O)NCCCCCCC(=O)O)cc2cc(C(=N)N)ccc21` [7-[(5-Carbamimidoyl-1-methyl-1H-indole-2-carbonyl)-amino]-heptanoic acid], the IC50 came out at 7.5 µM.

Regarding `CCCCC(CCCCNC(=O)c1cc2cc(C(=N)N)ccc2[nH]1)CC(=O)O` (stereo unspecified) [3-Butyl-7-[(5-carbamimidoyl-1H-indole-2-carbonyl)-amino]-heptanoic acid], the half-inhibitory concentration (IC50) stood at 25.3 µM. This IC50 lies about 3.4-fold higher than the previous one.

`CC(CCCCNC(=O)c1cc2cc(C(=N)N)ccc2[nH]1)CC(=O)O` (stereo unspecified) [7-[(5-Carbamimidoyl-1H-indole-2-carbonyl)-amino]-3-methyl-heptanoic acid] registered an IC50 of 2.8 µM.

The molecule `CN(CCCCCCC(=O)O)C(=O)c1cc2cc(C(=N)N)ccc2[nH]1` [7-[(5-Carbamimidoyl-1H-indole-2-carbonyl)-methyl-amino]-heptanoic acid] gave an IC50 of 3 µM.

Molecule `N=C(N)c1ccc2[nH]c(C(=O)NCc3ccc(CC(=O)O)cc3)cc2c1` [(4-{[(5-Carbamimidoyl-1H-indole-2-carbonyl)-amino]-methyl}-phenyl)-acetic acid] had an IC50 of 47 µM. This IC50 is about 16-fold higher than that of the molecule before.

With `CCC(CCCCCNC(=O)c1cc2cc(C(=N)N)ccc2[nH]1)C(=O)O` (stereo unspecified) [7-[(5-Carbamimidoyl-1H-indole-2-carbonyl)-amino]-2-ethyl-heptanoic acid], the IC50 is over 100 µM.

`N=C(N)c1ccc2[nH]c(C(=O)NCCCCCC(=O)O)cc2c1` [6-[(5-Carbamimidoyl-1H-indole-2-carbonyl)-amino]-hexanoic acid] showed an IC50 of over 100 µM.

In turn, `N=C(N)c1ccc2c(C(=O)NCCCCCCC(=O)O)c[nH]c2c1` [7-[(6-Carbamimidoyl-1H-indole-3-carbonyl)-amino]-heptanoic acid] came in with an IC50 of 0.65 µM.

Molecule `N=C(N)c1ccc2c(C(=O)NCCCCCCC(=O)O)[nH]nc2c1` [7-[(6-Carbamimidoyl-1H-indazole-3-carbonyl)-amino]-heptanoic acid] returned an IC50 of 0.14 µM.

Molecule `N=C(N)c1ccc2[nH]c(C(=O)NCc3ccc(CCC(=O)O)cc3)cc2c1` [3-(4-{[(5-Carbamimidoyl-1H-indole-2-carbonyl)-amino]-methyl}-phenyl)-propionic acid] had an IC50 of 39 µM. This IC50 is about 280-fold higher than that of the molecule before.

With `N=C(N)c1ccc2sc(C(=O)NCCCCCCC(=O)O)cc2c1` [7-[(5-Carbamimidoyl-benzo[b]thiophene-2-carbonyl)-amino]-heptanoic acid], the IC50 is 7.3 µM. This IC50 is about 5.3-fold lower than that of the molecule before.
